Published values collected from several papers.
Compare with care: the assays were run in different laboratories.
Target: Tyrosine-protein kinase ITK/TSK (ITK, Homo sapiens, UniProt Q08881)
Sequence (Q08881 1-620, as in one of the studies): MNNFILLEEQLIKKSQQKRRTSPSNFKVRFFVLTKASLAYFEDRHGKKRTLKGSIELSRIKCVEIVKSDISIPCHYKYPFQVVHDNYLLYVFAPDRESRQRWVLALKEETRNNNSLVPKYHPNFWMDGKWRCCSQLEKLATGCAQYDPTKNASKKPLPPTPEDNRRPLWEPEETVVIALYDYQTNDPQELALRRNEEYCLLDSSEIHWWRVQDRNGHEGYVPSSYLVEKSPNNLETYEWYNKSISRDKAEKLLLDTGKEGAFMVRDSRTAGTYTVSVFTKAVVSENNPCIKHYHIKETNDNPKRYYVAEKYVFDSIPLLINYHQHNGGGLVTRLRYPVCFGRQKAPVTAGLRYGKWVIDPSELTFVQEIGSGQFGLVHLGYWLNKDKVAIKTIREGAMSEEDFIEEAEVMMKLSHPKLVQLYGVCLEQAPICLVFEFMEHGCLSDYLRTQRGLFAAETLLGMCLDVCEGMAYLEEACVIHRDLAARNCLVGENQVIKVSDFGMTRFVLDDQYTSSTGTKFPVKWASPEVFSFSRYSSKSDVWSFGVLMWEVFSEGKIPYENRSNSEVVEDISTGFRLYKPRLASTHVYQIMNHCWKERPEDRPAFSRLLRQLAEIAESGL

SMILES | assay | setting | measurement | result
CN(C)C1CCN(CC#Cc2nn(C3CCCC3)c3nc(NCc4ccccc4)ncc23)C1 (stereo not shown) | enzyme activity, inhibitor, FRET | 10 µM | inhibition | 15%
CO[C@@H](C)c1c(Nc2ccc([C@H](N(C)C(=O)C3CCS(=O)(=O)CC3)C(F)(F)F)cc2)cnc2cc(Cl)nn12 | cell-free assay, competition with immobilised ligand | 1 µM | remaining binding | 88%
COc1cc2nccc(Oc3ccc(NC(=S)NC(=O)c4ccccc4C)cc3)c2cc1OC | enzyme activity, inhibitor | 0.5 µM | remaining activity | 80.6%
Cc1ccc(NC(=O)c2ccc(C)c(C(F)(F)F)c2)cc1C#Cc1nn(C2CCC(O)CC2)c2ncnc(N)c12 (stereo not shown) | cell-free assay | 10 µM | remaining signal | 102%
COc1cc2c(N3CCN(C(=O)Nc4ccc(OC(C)C)cc4)CC3)ncnc2cc1OCCCN1CCCCC1 | cell-free assay | 0.5 µM | remaining signal | 99%
Cc1sc(C(=O)NC2COC2)cc1-n1cc(NC(=O)Nc2c(F)cccc2Cl)cn1 | enzyme activity, inhibitor | 10 µM | remaining activity | 94.4%
CCN(CC)CCNC(=O)c1c(C)[nH]c(/C=C2\C(=O)Nc3ccc(F)cc32)c1C | enzyme activity, inhibitor | 0.3 µM | inhibition | 48%
CC/C(=N\NC(=O)NCc1cccc(O)c1)c1ccc(O)c(C)c1O | enzyme activity, inhibitor | 0.1 µM | inhibition | 3.3%
Nc1ncnc2occ(-c3ccc(NC(=O)Nc4cc(C(F)(F)F)ccc4F)cc3)c12 | cell-free assay | 20 µM | remaining signal | 12%
COc1cc(Cl)c(C(=O)N[C@@H](CN[C@H]2CC[C@@H](N)CC2)Cc2ccc(C#N)cc2)cc1-c1ccc(CN[C@H](C)c2ccc(C)cc2)o1 | enzyme activity, inhibitor | 1 µM | remaining activity | 104%
c1nc2c(Nc3ccc4c(c3)OCCO4)nc(Nc3ccc4c(c3)OCCO4)nc2[nH]1 | enzyme activity, inhibitor | 10 µM | activity vs control | 5.1%
CCCOc1ccc([C@H]2[C@H](C(=O)O)[C@@H](c3ccc4c(c3)OCO4)CN2CC(=O)Nc2c(CC)cccc2CC)cc1 | cell-free assay, competition with immobilised ligand | 1 µM | remaining binding | 96%
Cc1ccc(Nc2nccc(N(C)c3ccc4c(C)n(C)nc4c3)n2)cc1S(N)(=O)=O | cell-free assay | 0.5 µM | remaining signal | 115%
O=C(Nc1cccnn1)N1CCC(=Cc2cccc(Oc3ccc(C(F)(F)F)cn3)c2)CC1 | cell-free assay, competition with immobilised ligand | 1 µM | remaining binding | 100%
COc1cc2nccc(Oc3ccc(NC(=O)c4c5n(n(-c6ccc(F)cc6)c4=O)CCCC5)cc3)c2cc1OC | enzyme activity, inhibitor | 0.1 µM | inhibition | 9%
c1cnn2ncc(-c3ccnc(N4CCC45COC5)n3)c2c1 | binding | 1 µM | remaining binding | 100%
O=c1cc(-c2cccc3c2Sc2ccccc2S3)oc(N2CCOCC2)c1 | enzyme activity, inhibitor | 0.5 µM | remaining activity | 96.6%
O=C(NC[C@@H]1[C@H]2CN(C(=O)OCc3cc(C(F)(F)F)cc(C(F)(F)F)c3)C[C@@H]12)c1ccc2[nH]nnc2c1 | cell-free assay, competition with immobilised ligand | 1 µM | remaining binding | 100%
O=C1Nc2ccc(Cl)cc2C1=Cc1cc(Cl)c(O)c(Cl)c1 | cell-free assay | 0.5 µM | remaining signal | 91.8%
C[C@@H]1CN(c2cc(-c3n[nH]c4ccc(OC5(C)CC5)cc34)ncn2)C[C@H](C)O1 | cell-free assay, competition with immobilised ligand | 0.1 µM | remaining binding | 87%
Cc1ccc(C(=O)NCc2ccsc2)cc1C#Cc1cn(C(C)C)c2ncnc(N)c12 | enzyme activity, inhibitor | 1 µM | activity vs control | 97%
COc1cc2ncnc(Nc3ccc(Oc4ccccc4)c(C)c3C)c2cc1OC | enzyme activity, inhibitor | 1 µM | inhibition | 7%
CC1=C(C#N)[C@@H](c2ccc3[nH]nc(C)c3c2)C(C#N)=C(c2ccc(Cl)cc2)N1 | cell-free assay, competition with immobilised ligand | 1 µM | remaining binding | 97.2%
CCN(CC)CCNC(=O)c1c(C)[nH]c(/C=C2\C(=O)Nc3ccc(Cl)cc32)c1C | enzyme activity, inhibitor | 0.5 µM | remaining activity | 30%
CCC(=O)N[C@H]1CC[C@@H](C(=O)N(C)c2ccc(-c3nc4ccccc4o3)cc2)C1 | cell-free assay, competition with immobilised ligand | 1 µM | remaining binding | 100%
CC(C)(C)c1nc2c(s1)c1nc(N)ncc1c1ccc(NS(=O)(=O)c3c(F)cccc3F)c(F)c12 | enzyme activity, inhibitor, radiometric | 1 µM | remaining activity | 94%
CNC(=O)c1cc(Oc2ccc(NC(=O)Nc3ccc(Cl)c(C(F)(F)F)c3)cc2)ccn1 | enzyme activity, inhibitor | 0.3 µM | inhibition | -10%
Cc1nc(C2CCN(C(=O)c3ccc(OC(F)(F)F)cc3N)CC2)c2ncc(N3CCN(C)CC3)cc2n1 | cell-free assay, competition with immobilised ligand | 1 µM | remaining binding | 89%
